Reference: ChEMBL document CHEMBL4619805, “Structural Analysis of VDR Complex with ZK168281 Antagonist” (J Med Chem, 2020)
The source made the active and inactive calls. No cut-off for these calls is given here.

Assays:
[1] = molecular target: T1, Vitamin D3 receptor A (Danio rerio) (UniProt Q9PTN2); experiment: Antagonist activity at full-length zebrafish VDR expressed in rat IEC18 cells co-expressing CYP24A1 promoter region assessed as reduction in 1,25D3-induced receptor activation at 1 to 1000 nM incubated for 24 hrs by luciferase reporter gene assay
T1 sequence (whole entry): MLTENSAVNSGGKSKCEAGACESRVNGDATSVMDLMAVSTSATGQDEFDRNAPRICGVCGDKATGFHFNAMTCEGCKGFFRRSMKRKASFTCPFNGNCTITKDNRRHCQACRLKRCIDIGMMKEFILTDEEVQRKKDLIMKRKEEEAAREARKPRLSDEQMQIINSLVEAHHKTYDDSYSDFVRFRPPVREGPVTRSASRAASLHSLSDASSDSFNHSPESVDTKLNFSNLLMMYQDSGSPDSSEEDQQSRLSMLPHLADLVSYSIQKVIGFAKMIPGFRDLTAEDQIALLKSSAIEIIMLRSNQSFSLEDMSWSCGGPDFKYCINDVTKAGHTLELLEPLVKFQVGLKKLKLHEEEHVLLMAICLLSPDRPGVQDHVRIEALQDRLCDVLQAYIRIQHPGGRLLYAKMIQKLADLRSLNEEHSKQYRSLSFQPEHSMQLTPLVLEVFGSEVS

[2] = molecular target: T1, Vitamin D3 receptor A (Danio rerio); experiment: Binding affinity to H3 and H7 region of zebrafish VDR LBD assessed as stabilization of structural elements by measuring increase in protection at 10 fold excess compound concentration in presence of SRC1 NR2 coactivator peptide measured at 1 mins by HDX-MS analysis
How it was run: (§1)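 Deuterium exchange at pH 8.0 for 60, 180, 600 or 1800 s. Quench, pepsin digestion, UPLC-MS. Per-residue deuteration corrected to a fully deuterated control; triplicates.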

[3] = molecular target: T1, Vitamin D3 receptor A (Danio rerio); experiment: Binding affinity to H12 region of zebrafish VDR LBD assessed as stabilization of structural elements forming LBP at 10 fold excess compound concentration by HDX-MS analysis
How it was run: (§2)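 zVDR LBD (residues 156–453, 10 µM) preincubated 30 min at room temperature with tenfold ligand excess (ethanol control). D2O exchange in 50 mM Tris pH 8.0, 50 mM NaCl, 2% glycerol, 1 mM TCEP for 60–1800 s. Quench with urea/TFA, online pepsin digest, UPLC-MS. Back-exchange corrected against fully deuterated sample; triplicates.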

[4] = molecular target: T2, Vitamin D3 receptor (Homo sapiens) (UniProt P11473); experiment: Antagonist activity at human VDR expressed in HEK293 EBNA cells co-expressing CYP24A1 promoter region assessed as reduction in 1,25D3-induced receptor activation at 0.1 to 1000 nM incubated for 18 hrs by luciferase reporter gene assay; type: cell-based
T2 sequence (whole entry): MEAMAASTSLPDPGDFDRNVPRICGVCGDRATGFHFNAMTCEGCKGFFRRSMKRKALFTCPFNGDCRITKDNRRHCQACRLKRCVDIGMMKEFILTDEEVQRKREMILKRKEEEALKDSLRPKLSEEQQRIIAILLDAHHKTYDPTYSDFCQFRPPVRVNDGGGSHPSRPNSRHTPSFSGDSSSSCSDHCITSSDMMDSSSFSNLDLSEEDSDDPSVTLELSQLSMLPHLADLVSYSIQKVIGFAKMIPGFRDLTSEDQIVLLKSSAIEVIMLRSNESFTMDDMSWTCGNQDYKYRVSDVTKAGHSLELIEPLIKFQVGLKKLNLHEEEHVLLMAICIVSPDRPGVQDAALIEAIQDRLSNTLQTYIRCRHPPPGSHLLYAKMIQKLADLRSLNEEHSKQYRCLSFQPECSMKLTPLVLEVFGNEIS
How it was run: (§3)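 HEK293 EBNA cells, in 5% charcoal-treated FCS for 48 h, co-transfected by jetPEI with full-length hVDR, firefly luciferase under the human CYP24A1 proximal promoter (-414 to -64), and Renilla. 6 h later, 10 nM 1,25D3 ± compound (0.1–1000 nM) added for 18 h. Lysate luciferase normalized to Renilla; triplicate, mean ± SD.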

[5] = molecular target: T1, Vitamin D3 receptor A (Danio rerio); experiment: Binding affinity to H1 region of zebrafish VDR LBD assessed as stabilization of structural elements forming LBP at 10 fold excess compound concentration by HDX-MS analysis
How it was run: as §2

[6] = molecular target: T1, Vitamin D3 receptor A (Danio rerio); experiment: Binding affinity to H2 region of zebrafish VDR LBD assessed as stabilization of structural elements forming LBP at 10 fold excess compound concentration by HDX-MS analysis
How it was run: as §2

[7] = molecular target: T1, Vitamin D3 receptor A (Danio rerio); experiment: Binding affinity to H5 region (290 to 297 residues) of zebrafish VDR LBD assessed as destabilization of structural elements by measuring deprotection at 10 fold excess compound concentration in presence of SRC1 NR2 coactivator peptide measured at 1 mins by HDX-MS analysis relative to 1,25D3
[8] = molecular target: T1, Vitamin D3 receptor A (Danio rerio); experiment: Binding affinity to H12 region of zebrafish VDR LBD assessed as stabilization of structural elements at 10 fold excess compound concentration in presence of SRC1 NR2 coactivator peptide by HDX-MS analysis
How it was run: as §1

[9] = molecular target: T1, Vitamin D3 receptor A (Danio rerio); experiment: Binding affinity to H6 to H7 region (322 to 344 residues) of zebrafish VDR LBD assessed as stabilization of structural elements by measuring increase in protection at 10 fold excess compound concentration in presence of SRC1 NR2 coactivator peptide measured at 1 mins by HDX-MS analysis
How it was run: as §1

[10] = molecular target: T1, Vitamin D3 receptor A (Danio rerio); experiment: Binding affinity to H10 to H11 region (416 to 437 residues) of zebrafish VDR LBD assessed as stabilization of structural elements by measuring increase in protection at 10 fold excess compound concentration in presence of SRC1 NR2 coactivator peptide measured at 1 mins by HDX-MS analysis
How it was run: as §1

[11] = molecular target: T1, Vitamin D3 receptor A (Danio rerio); experiment: Binding affinity to H3 region (253 to 267 residues) of zebrafish VDR LBD assessed as stabilization of structural elements by measuring increase in protection at 10 fold excess compound concentration in presence of SRC1 NR2 coactivator peptide measured at 1 mins by HDX-MS analysis
How it was run: as §1

[12] = molecular target: T2, Vitamin D3 receptor (Homo sapiens); experiment: Antagonist activity at human VDR expressed in HEK293 EBNA cells co-expressing CYP24A1 promoter region assessed as reduction in 1,25D3-induced receptor activation at 0.1 to 1000 nM incubated for 18 hrs by luciferase reporter gene assay relative to control; type: cell-based; design: scale not given: the % may be the effect or the level left
How it was run: as §3

[13] = molecular target: T1, Vitamin D3 receptor A (Danio rerio); experiment: Binding affinity to H12 region (440 to 445 residues) of zebrafish VDR LBD assessed as stabilization of structural elements by measuring increase in protection at 10 fold excess compound concentration in presence of SRC1 NR2 coactivator peptide measured at 1 mins by HDX-MS analysis
How it was run: (§4)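 Deuterium exchange ran for 60, 180, 600 or 1800 s in D₂O buffer (50 mM Tris pH 8.0, 50 mM NaCl, 2% glycerol, 1 mM TCEP). Quench with urea/TFA, then online pepsin digestion and UPLC-MS. Uptake corrected for back exchange against a fully deuterated control. Triplicates.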

[14] = molecular target: T1, Vitamin D3 receptor A (Danio rerio); experiment: Binding affinity to zebrafish VDR LBD assessed as stabilization of structural elements forming LBP at 10 fold excess compound concentration by HDX-MS analysis
How it was run: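 zVDR LBD (10 µM) incubated 30 min at room temperature with ten-fold ligand excess, ethanol as control. D₂O exchange for 60, 180, 600 or 1800 s in 50 mM Tris pH 8.0, 50 mM NaCl, 2% glycerol, 1 mM TCEP. Quench with 3 M urea/0.1% TFA, then pepsin column digestion and UPLC-MS. Back-exchange corrected using a fully deuterated sample. Triplicate reactions.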

[15] = molecular target: T1, Vitamin D3 receptor A (Danio rerio); experiment: Binding affinity to H10 region (416 to 426 residues) of zebrafish VDR LBD assessed as stabilization of structural elements at 10 fold excess compound concentration in presence of SRC1 NR2 coactivator peptide measured at 3 and 10 mins by HDX-MS analysis
How it was run: as §4

inhibition [1] | Activity [2] [%] | Activity [3] | inhibition [4] | Activity [5] | Activity [6] | Activity [7] [%] | Activity [8] | Activity [9] | Activity [10] | Activity [11] | Activity [12] [%] | Activity [13] [%] | Activity [14] | Activity [15] | SMILES
Active | < 80 | inactive | Dose-dependent effect | Active | Active | > 30 | inactive | Active | Active | Active | < 60 |  |  |  | C=C1/C(=C\C=C2/CCC[C@]3(C)[C@@H]([C@H](C)/C=C/[C@@H](O)C4(/C=C/C(=O)OCC)CC4)CC[C@@H]23)C[C@@H](O)C[C@@H]1O
 |  | inactive |  |  |  |  |  |  |  |  |  | 30 to 40 | Active | Active | C=C1/C(=C\C=C2/CCC[C@]3(C)[C@@H]([C@H](C)CCCC(C)(C)O)CC[C@@H]23)C[C@@H](O)C[C@@H]1O
